Reference: ChEMBL document CHEMBL2163260, “Synthesis and biological evaluation of antifungal derivatives of enfumafungin as orally bioavailable inhibitors of β-1,3-glucan synthase” (Bioorg Med Chem Lett, 2012)
Values after ≈ are worked out from the molar mass of the structure shown.

Experiments:
Candida albicans [1] = experiment: Antifungal activity against Candida albicans MY1055 infected in DBA/2 mouse assessed as reduction in kidney fungal burden measured per gram of tissue at 6.25 mg/kg, po bid for 2 days post infection measured after 4 days relative to sham-treated control; assay type: functional
In short: (§1)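 DBA/2 mice were given 3.0 × 10^4 CFU of C. albicans MY1055 iv into the lateral tail vein in 0.2 mL. Dosing ip or po, bid for 2 days, began 15–30 min after challenge, with a sham-treated control for each route and diluent. At day 4, paired kidneys (4–5 mice/group) were homogenized in saline, serially diluted and plated on SD agar (35 °C, 30–48 h). Mean CFU/g was compared with sham.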

Candida albicans [2] = experiment: Antifungal activity against Candida albicans MY1055 infected in DBA/2 mouse assessed as reduction in kidney fungal burden measured per gram of tissue at 12.5 mg/kg, po bid for 2 days post infection measured after 4 days relative to sham-treated control; assay type: functional; in short: as §1
Candida albicans [3] = experiment: Antifungal activity against Candida albicans MY1055 infected in DBA/2 mouse assessed as reduction in kidney fungal burden measured per gram of tissue at 25 mg/kg, po bid for 2 days post infection measured after 4 days relative to sham-treated control; assay type: functional; in short: as §1
Candida albicans [4] = experiment: Antifungal activity against Candida albicans MY1055 infected in DBA/2 mouse assessed as reduction in kidney fungal burden measured per gram of tissue at 12.5 mg/kg, ip bid for 2 days post infection measured after 4 days relative to sham-treated control; assay type: functional; conditions: route intraperitoneal; in short: as §1
Candida albicans [5] = experiment: Antifungal activity against Candida albicans; assay type: functional
[6] = Inhibition of Candida albicans beta-1,3-glucan synthase assessed as [3H]UDPG incorporation after 60 mins by scintillation counting
In short: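 C. albicans glucan synthase was incubated for 60 min at 22 °C in 50 mM HEPES pH 7.5 with 0.5 mM 3H-UDPG (6000–8000 dpm/nmol), 10% glycerol, 1.5 mg/mL BSA, 25 mM KF, 1 mM EDTA and GTP-γ-S. Enzyme was set to give 3–6 nmol incorporation. Compounds were added as threefold DMSO dilutions. The reaction was stopped with 20% TCA and chilled, and glucan was collected on GF/C filters, water-washed and scintillation counted.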

Mus musculus = experiment: Dose normalised AUC in po dosed mouse; assay type: ADME, organism-based; conditions: in vivo
[7] = Oral bioavailability in mouse; assay type: ADME, organism-based; conditions: in vivo
[8] = Clearance in po dosed mouse; assay type: ADME, organism-based; conditions: in vivo
Candida albicans [9] = experiment: Antifungal activity against Candida albicans MY1055 after 24 hrs by NCCLS microdilution method; assay type: functional; conditions: MY1055, 24 h
[10] = Inhibition of Candida albicans MY1055 beta-1,3-glucan synthase assessed as [3H]UDPG incorporation after 60 mins

Compound `CC(C)[C@@H](C)[C@@]1(C)CC[C@]2(C)[C@H]3CC[C@@H]4[C@@]5(COC[C@@]4(C)[C@@H](OC[C@@]4(C)CCCN4C)[C@H](n4ncnc4-c4ccncc4)C5)C3=CC[C@@]2(C)[C@@H]1C(=O)O` has a deltalog10CFU (Candida albicans [1]) of -0.9, a deltalog10CFU (Candida albicans [2]) of -1.4 and a deltalog10CFU (Candida albicans [3]) of -2. The deltalog10CFU (Candida albicans [4]) was -1.8, the MIC (Candida albicans [5]) was 0.125 µg/mL (≈ 0.172 µM) and the IC50 [6] was 0.0064 µg/mL (≈ 0.00879 µM).
Compound `CN[C@@](C)(CO[C@H]1[C@H](n2ncnc2-c2ccncc2)C[C@@]23COC[C@]1(C)[C@@H]2CC[C@H]1C3=CC[C@@]2(C)[C@H](C(=O)O)[C@@](C)([C@H](C)C(C)C)CC[C@]12C)C(C)(C)C` has an AUC/dose (Mus musculus) of 0.62 µM·kg·h/mg, a bioavailability [7] of 42% and a clearance [8] of 16 mL/min/kg. The deltalog10CFU (Candida albicans [1]) was -2.72, the deltalog10CFU (Candida albicans [2]) was -3.88 and the deltalog10CFU (Candida albicans [3]) was -4.25. It also gave a deltalog10CFU (Candida albicans [4]) of -4.37, an MIC (Candida albicans [5]) of 0.03 µg/mL (≈ 0.0403 µM) and an IC50 [6] of 0.002 µg/mL (≈ 0.00269 µM).
For `CC(C)[C@@H](C)[C@@]1(C)CC[C@]2(C)[C@H]3CC[C@@H]4[C@@]5(COC[C@@]4(C)[C@@H](OC[C@@]4(C)CCCN4)[C@H](n4ncnc4-c4ccncc4)C5)C3=CC[C@@]2(C)[C@@H]1C(=O)O`, the AUC/dose (Mus musculus) was 0.06 µM·kg·h/mg, the bioavailability [7] was 4.7% and the clearance [8] was 19.2 mL/min/kg. For the same compound, the deltalog10CFU (Candida albicans [3]) was -2.16, the deltalog10CFU (Candida albicans [4]) was -2.83 and the MIC (Candida albicans [5]) was 0.125 µg/mL (≈ 0.175 µM). It also gave an IC50 [6] of 0.004 µg/mL (≈ 0.0056 µM).
Work on `CC(C)[C@@H](C)[C@@]1(C)CC[C@]2(C)[C@H]3CC[C@@H]4[C@@]5(COC[C@@]4(C)[C@@H](OC[C@H]4CCCN4C)[C@H](n4ncnc4-c4ccncc4)C5)C3=CC[C@@]2(C)[C@@H]1C(=O)O` yielded an AUC/dose (Mus musculus) of 0.06 µM·kg·h/mg, a bioavailability [7] of 23% and a clearance [8] of 13.1 mL/min/kg. For the same compound, the deltalog10CFU (Candida albicans [1]) was -1.22, the deltalog10CFU (Candida albicans [2]) was -0.9 and the deltalog10CFU (Candida albicans [3]) was -1.14. For the same compound, the deltalog10CFU (Candida albicans [4]) was -1.84, the MIC (Candida albicans [5]) was 0.5 µg/mL (≈ 0.7 µM) and the IC50 [6] was 0.019 µg/mL (≈ 0.0266 µM).
Work on `CC(C)[C@@H](C)[C@@]1(C)CC[C@]2(C)[C@H]3CC[C@@H]4[C@@]5(COC[C@@]4(C)[C@@H](OC[C@H]4CCCN4)[C@H](n4ncnc4-c4ccncc4)C5)C3=CC[C@@]2(C)[C@@H]1C(=O)O` yielded an AUC/dose (Mus musculus) of 0.03 µM·kg·h/mg, a bioavailability [7] of 1.7% and a clearance [8] of 16.3 mL/min/kg. For the same compound, the deltalog10CFU (Candida albicans [1]) was -0.27, the deltalog10CFU (Candida albicans [2]) was -1.81 and the deltalog10CFU (Candida albicans [3]) was -2.09. The deltalog10CFU (Candida albicans [4]) was -1.69, the MIC (Candida albicans [5]) was 0.5 µg/mL (≈ 0.714 µM) and the IC50 [6] was 0.022 µg/mL (≈ 0.0314 µM).
For `CC(C)[C@@H](C)[C@@]1(C)CC[C@]2(C)[C@H]3CC[C@@H]4[C@@]5(COC[C@@]4(C)[C@@H](OC[C@@H]4CCCN4C)[C@H](n4ncnc4-c4ccncc4)C5)C3=CC[C@@]2(C)[C@@H]1C(=O)O`, the MIC (Candida albicans [5]) was 1 µg/mL (≈ 1.4 µM) and the IC50 [6] was 0.061 µg/mL (≈ 0.0854 µM).
In the case of `CC(C)[C@@H](C)[C@@]1(C)CC[C@]2(C)[C@H]3CC[C@@H]4[C@@]5(COC[C@@]4(C)[C@@H](OC[C@@H]4CCCN4)[C@H](n4ncnc4-c4ccncc4)C5)C3=CC[C@@]2(C)[C@@H]1C(=O)O`, the deltalog10CFU (Candida albicans [1]) was -0.4, the deltalog10CFU (Candida albicans [2]) was -0.26 and the deltalog10CFU (Candida albicans [3]) was -1.32. The deltalog10CFU (Candida albicans [4]) was -2.18, the MIC (Candida albicans [5]) was 1 µg/mL (≈ 1.43 µM) and the IC50 [6] was 0.018 µg/mL (≈ 0.0257 µM).
For `CC(=O)O[C@@H]1C[C@]23C4=CC[C@@]5(C)[C@H](C(=O)O)[C@@](C)([C@H](C)C(C)C)CC[C@]5(C)[C@H]4CC[C@H]2[C@@](C)(COC3O)[C@H]1O[C@@H]1O[C@H](CO)[C@@H](O)[C@H](O)[C@H]1O` (stereo not given in full) [ENFUMAFUNGIN], the MIC (Candida albicans [9]) was 0.2 µg/mL (≈ 0.282 µM) and the IC50 [10] was 0.05 µg/mL (≈ 0.0705 µM).
